Drawing on ChEMBL document CHEMBL1126736, “Synthesis and antiherpes virus activity of 1,5-anhydrohexitol nucleosides” (J Med Chem, 1993), this text covers MIC for three molecules.

≈ marks a conversion by molar mass, not a printed value.

One experiment deals with Human alphaherpesvirus 3. Kind of experiment: Inhibitory concentration against VZV strain YS in human embryonic lung (HEL) cell culture. The class given is functional.
Conditions: not given
The molecule `Nc1nc2c(ncn2COC(CO)CO)c(=O)[nH]1` [GANCICLOVIR] had an MIC of 0.072 µg/mL (≈ 0.282 µM).
On the same count and under the same terms, for `O=c1[nH]c(=O)n([C@H]2C[C@H](O)[C@@H](CO)O2)cc1I` [IDOXURIDINE] the value was 0.4 µg/mL (≈ 1.13 µM).

The subject of another experiment is Human alphaherpesvirus 1. Kind of experiment: Inhibitory concentration against HSV type 1 strain F in human embryonic skin muscle (ESM) fibroblast cell culture.
Conditions: not given
The format is functional. An outline of the steps:
(§1)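 Assay in human embryonic skin-muscle (ESM) cells grown in 96-well trays. The value is the concentration that reduces virus-induced cytopathicity by 50%. Single representative experiment.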
As for `Nc1nc2c(ncn2COCCO)c(=O)[nH]1` [ACYCLOVIR], the MIC stood at 0.4 µg/mL (≈ 1.78 µM).
Still for that read-out and setting: for `Nc1nc2c(ncn2COC(CO)CO)c(=O)[nH]1` [GANCICLOVIR] the value was 0.007 µg/mL (≈ 0.0274 µM); for `O=c1[nH]c(=O)n([C@H]2C[C@H](O)[C@@H](CO)O2)cc1I` [IDOXURIDINE], 0.2 µg/mL (≈ 0.565 µM).

The next experiment relates to HEL. Kind of experiment: Inhibitory concentration required to inhibit cell growth by 50% in human embryonic lung (HEL) cell culture. The format is functional.
Conditions: not given
An outline of the steps: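 Uninfected HEL cells grown in 96-well trays. The value is the concentration that reduces cell growth by 50%. Single representative experiment.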
With `Nc1nc2c(ncn2COCCO)c(=O)[nH]1` [ACYCLOVIR], the MIC was more than 200 µg/mL.
Still for that read-out and setting: next, `Nc1nc2c(ncn2COC(CO)CO)c(=O)[nH]1` [GANCICLOVIR]: 85 µg/mL (≈ 333 µM); `O=c1[nH]c(=O)n([C@H]2C[C@H](O)[C@@H](CO)O2)cc1I` [IDOXURIDINE]: more than 50 µg/mL.

In a further experiment the test system is Human alphaherpesvirus 2. Kind of experiment: Inhibitory concentration against HSV type 2 strain 196 in human embryonic skin muscle (ESM) fibroblast cell culture. The class given is functional.
Conditions: not given
An outline of the steps:
as §1
`Nc1nc2c(ncn2COCCO)c(=O)[nH]1` [ACYCLOVIR]: the MIC was 2 µg/mL (≈ 8.88 µM).
On the same count and under the same terms, next, `Nc1nc2c(ncn2COC(CO)CO)c(=O)[nH]1` [GANCICLOVIR]: 0.02 µg/mL (≈ 0.0784 µM).
For the molecule `O=c1[nH]c(=O)n([C@H]2C[C@H](O)[C@@H](CO)O2)cc1I` [IDOXURIDINE], the MIC was 0.2 µg/mL (≈ 0.565 µM).

The test system of the next experiment is Human alphaherpesvirus 3. Kind of experiment: Inhibitory concentration against VZV strain OKA in human embryonic lung (HEL) cell culture. The class given is functional.
Conditions: not given
Consider `Nc1nc2c(ncn2COC(CO)CO)c(=O)[nH]1` [GANCICLOVIR], for which the MIC amounted to 0.02 µg/mL (≈ 0.0784 µM).
In turn, `O=c1[nH]c(=O)n([C@H]2C[C@H](O)[C@@H](CO)O2)cc1I` [IDOXURIDINE] displayed an MIC of 0.17 µg/mL (≈ 0.48 µM).

In the next experiment the test system is Human alphaherpesvirus 2. Kind of experiment: Inhibitory concentration against HSV type 2 strain G in human embryonic skin muscle (ESM) fibroblast cell culture. The class given is functional.
Conditions: not given
An outline of the steps:
as §1
With `Nc1nc2c(ncn2COCCO)c(=O)[nH]1` [ACYCLOVIR], the MIC amounted to 0.02 µg/mL (≈ 0.0888 µM).
Same read-out and setting: next, `Nc1nc2c(ncn2COC(CO)CO)c(=O)[nH]1` [GANCICLOVIR]: 0.004 µg/mL (≈ 0.0157 µM); `O=c1[nH]c(=O)n([C@H]2C[C@H](O)[C@@H](CO)O2)cc1I` [IDOXURIDINE]: 0.2 µg/mL (≈ 0.565 µM).

For a further experiment, the system named is Cytomegalovirus. Kind of experiment: Inhibitory concentration against CMV strain Davis in human embryonic lung (HEL) cell culture. The class given is functional. The settings on record: Human betaherpesvirus 5. An outline of the steps: (§2)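 Plaque-reduction assay in human embryonic lung (HEL) cells grown in 96-well trays. The value is the concentration that reduces virus plaque formation by 50%. Single representative experiment.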
`Nc1nc2c(ncn2COC(CO)CO)c(=O)[nH]1` [GANCICLOVIR] had an MIC of 6.2 µg/mL (≈ 24.3 µM).

The subject of a further experiment is Human alphaherpesvirus 1. Kind of experiment: Inhibitory concentration against HSV type 1 strain KOS in human embryonic skin muscle (ESM) fibroblast cell culture. The format is functional.
Conditions: not given
Molecule `Nc1nc2c(ncn2COCCO)c(=O)[nH]1` [ACYCLOVIR] registered an MIC of 0.02 µg/mL (≈ 0.0888 µM).
For `Nc1nc2c(ncn2COC(CO)CO)c(=O)[nH]1` [GANCICLOVIR], the MIC stood at 0.004 µg/mL (≈ 0.0157 µM).
For the molecule `O=c1[nH]c(=O)n([C@H]2C[C@H](O)[C@@H](CO)O2)cc1I` [IDOXURIDINE], the MIC turned out to be 0.2 µg/mL (≈ 0.565 µM).

The test system of another experiment is Human alphaherpesvirus 3. Kind of experiment: Inhibitory concentration against TK-VZV strain 07-1 in human embryonic lung (HEL) cell culture.
Conditions: not given
The format is functional.
`Nc1nc2c(ncn2COC(CO)CO)c(=O)[nH]1` [GANCICLOVIR] gave an MIC of 0.1 µg/mL (≈ 0.392 µM).
Take `O=c1[nH]c(=O)n([C@H]2C[C@H](O)[C@@H](CO)O2)cc1I` [IDOXURIDINE]: the MIC is 4 µg/mL (≈ 11.3 µM).

The next experiment relates to Human alphaherpesvirus 1. Kind of experiment: Inhibitory concentration against HSV type 1 strain Mc Intyre in human embryonic skin muscle (ESM) fibroblast cell culture. The class given is functional.
Conditions: not given
An outline of the steps:
as §1
In turn, `Nc1nc2c(ncn2COCCO)c(=O)[nH]1` [ACYCLOVIR] yielded an MIC of 0.7 µg/mL (≈ 3.11 µM).
The same measure, in the same setting: for `Nc1nc2c(ncn2COC(CO)CO)c(=O)[nH]1` [GANCICLOVIR] the value was 0.001 µg/mL (≈ 0.00392 µM).
For the molecule `O=c1[nH]c(=O)n([C@H]2C[C@H](O)[C@@H](CO)O2)cc1I` [IDOXURIDINE], the MIC amounted to 1 µg/mL (≈ 2.82 µM).

The next experiment has as its system ESM. Kind of experiment: Inhibitory concentration required for morphologic alteration in normal cell in human embryonic skin muscle (ESM) fibroblast cell culture. The class given is functional.
Conditions: not given
An outline of the steps: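 Uninfected ESM cells in 96-well trays, examined under the microscope. The value is the minimal concentration that causes a detectable change in normal cell morphology. Tested up to 400 μg/mL. Single representative experiment.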
For the molecule `O=c1[nH]c(=O)n([C@H]2C[C@H](O)[C@@H](CO)O2)cc1I` [IDOXURIDINE], the MIC was more than 400 µg/mL.

In another experiment the test system is Human alphaherpesvirus 1. Kind of experiment: Inhibitory concentration against TK-HSV type 1 strain B2006 in human embryonic skin muscle (ESM) fibroblast cell culture. The class given is functional.
Conditions: not given
An outline of the steps:
as §1
The molecule `Nc1nc2c(ncn2COCCO)c(=O)[nH]1` [ACYCLOVIR] returned an MIC of 70 µg/mL (≈ 311 µM).
Still for that read-out and setting: for `Nc1nc2c(ncn2COC(CO)CO)c(=O)[nH]1` [GANCICLOVIR] the value was 2 µg/mL (≈ 7.84 µM).
Same read-out and setting: next, `O=c1[nH]c(=O)n([C@H]2C[C@H](O)[C@@H](CO)O2)cc1I` [IDOXURIDINE]: 70 µg/mL (≈ 198 µM).

A further experiment deals with Human alphaherpesvirus 2. Kind of experiment: Inhibitory concentration against HSV type 2 strain Lyons in human embryonic skin muscle (ESM) fibroblast cell culture. The format is functional.
Conditions: not given
An outline of the steps:
as §1
Regarding `Nc1nc2c(ncn2COCCO)c(=O)[nH]1` [ACYCLOVIR], the MIC is 0.7 µg/mL (≈ 3.11 µM).
The same measure, in the same setting: next, `Nc1nc2c(ncn2COC(CO)CO)c(=O)[nH]1` [GANCICLOVIR]: 0.02 µg/mL (≈ 0.0784 µM).
Same read-out and setting: next, `O=c1[nH]c(=O)n([C@H]2C[C@H](O)[C@@H](CO)O2)cc1I` [IDOXURIDINE]: 0.2 µg/mL (≈ 0.565 µM).

A further experiment concerns Cytomegalovirus. Kind of experiment: Inhibitory concentration against CMV strain AD169 in human embryonic lung (HEL) cell culture. The class given is functional. The settings on record: Human betaherpesvirus 5. An outline of the steps: as §2
In turn, `Nc1nc2c(ncn2COC(CO)CO)c(=O)[nH]1` [GANCICLOVIR] returned an MIC of 3 µg/mL (≈ 11.8 µM).

In another experiment the test system is Vaccinia virus. Kind of experiment: Inhibitory concentration against VV in human embryonic skin muscle (ESM) fibroblast cell culture. The class given is functional. The settings on record: Orthopoxvirus vaccinia.
On to `Nc1nc2c(ncn2COCCO)c(=O)[nH]1` [ACYCLOVIR], for which the MIC is more than 400 µg/mL.
In turn, `Nc1nc2c(ncn2COC(CO)CO)c(=O)[nH]1` [GANCICLOVIR] had an MIC of 70 µg/mL (≈ 274 µM).
`O=c1[nH]c(=O)n([C@H]2C[C@H](O)[C@@H](CO)O2)cc1I` [IDOXURIDINE] had an MIC of 0.7 µg/mL (≈ 1.98 µM).

In another experiment the test system is Vesicular stomatitis virus. Kind of experiment: Inhibitory concentration against VSV in human embryonic skin muscle (ESM) fibroblast cell culture.
Conditions: not given
The format is functional.
In the case of `Nc1nc2c(ncn2COCCO)c(=O)[nH]1` [ACYCLOVIR], the MIC is more than 400 µg/mL.
Same read-out and setting: for `Nc1nc2c(ncn2COC(CO)CO)c(=O)[nH]1` [GANCICLOVIR] the value was more than 400 µg/mL; for `O=c1[nH]c(=O)n([C@H]2C[C@H](O)[C@@H](CO)O2)cc1I` [IDOXURIDINE], more than 400 µg/mL.

In the next experiment the test system is Human alphaherpesvirus 3. Kind of experiment: Inhibitory concentration against TK-VZV strain YS-R in human embryonic lung (HEL) cell culture. The format is functional.
Conditions: not given
The molecule `Nc1nc2c(ncn2COC(CO)CO)c(=O)[nH]1` [GANCICLOVIR] showed an MIC of 0.9 µg/mL (≈ 3.53 µM).
Molecule `O=c1[nH]c(=O)n([C@H]2C[C@H](O)[C@@H](CO)O2)cc1I` [IDOXURIDINE] returned an MIC of 4 µg/mL (≈ 11.3 µM).
